Data set [1] deals with MCF7. Nature of the data set: Drug uptake in human MCF7 cells at 10^-6 M after 6 days by HPLC-MS/MS analysis. It counts as ADME, cell-based. The note with it: mcf7, 144 h, 1 µM. A digest of the protocol:
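Uptake is estimated indirectly. Drug remaining in the culture medium was measured after 6 days of incubation with MCF-7 cells.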

Data set [2] concerns MCF7. The data set can be described thus: Growth inhibition of human MCF7 cells at 10^-6 M after 5 days relative to control. It counts as functional. The note with it: MCF7, 120 h, read-out: GI. Put shortly:
(§1)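 Cell survival assay on ER+ MCF-7 or T47D cells treated at fixed concentrations of 10–7 M and 10–6 M. 4-OHT-treated cells served as positive control. Growth inhibition is expressed as percent relative to survival.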

For data set [3], the system named is MCF7. Nature of the data set: Metabolic stability in human MCF7 cells assessed as compound remaining by LC-MS/MS analysis. Format: ADME, cell-based.
In data set [4] the test system is T47D. The data set can be described thus: Cytotoxicity against human T47D cells after 5 days. It counts as functional, cell-based. The note with it: 120 h.
Data set [5] concerns MDA-MB-231. Nature of the data set: Cytotoxicity against human MDA-MB-231 cells assessed as cell survival at 10^-7 M relative to vehicle-treated control. Format: functional. The note with it: for viability at 0.1 µM: read-out: Survival. A digest of the protocol: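 MDA-MB-231 used as the ER-negative breast cancer line, tested at 10–7 M alongside MCF-7 cells. Read-out is survival ratio versus control.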

Data set [6] deals with MCF7. The data set can be described thus: Cytotoxicity against human MCF7 cells after 5 days. It counts as functional, cell-based. The note with it: MCF7, 120 h.
In data set [7] the test system is MCF7. Nature of the data set: Growth inhibition of human MCF7 cells at 10^-7 M after 5 days relative to control. It counts as functional. The note with it: MCF7, 120 h, read-out: GI. Put shortly: as §1
Data set [8] can be described thus: Half life of the compound in human MCF7 cells at 10^-6 M by HPLC-MS/MS analysis. It counts as ADME, cell-based.
In data set [9] the test system is T47D. The data set can be described thus: Growth inhibition of human T47D cells at 10^-6 M after 5 days relative to control. It counts as functional. The note with it: 120 h, read-out: GI. Put shortly: as §1
The subject of data set [10] is T47D. The data set can be described thus: Metabolic stability in human T47D cells assessed as compound remaining by LC-MS/MS analysis. It counts as ADME, cell-based. Put shortly: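 Culture medium from MCF-7 or T47D cells incubated with prodrug was analysed for both intact prodrug and released 4-OHT. Results are reported as relative chromatographic peak areas (% of total for prodrug versus 4-OHT).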

Data set [11] concerns MCF7. Nature of the data set: Ratio of tamoxifen IC50 to compound IC50 for human MCF7 cells. Format: functional.
Data set [12] deals with T47D. Nature of the data set: Growth inhibition of human T47D cells at 10^-7 M after 5 days relative to control. It counts as functional. The note with it: 120 h, read-out: GI. A digest of the protocol: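 Cell survival assay in ER+ T47D breast cancer cells dependent on estrogen for growth. Compounds tested at 10–7 and 10–6 M, with 4-OHT as positive control. Read-out is % growth inhibition from survival relative to control.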

The test system of data set [13] is MCF7. Nature of the data set: Ratio of 4-hydroxytamoxifen IC50 to compound IC50 for human MCF7 cells. It counts as functional.

Calls of active or inactive are those of the source. The calls are words filed in the database; no cut-off is given here.

The IC50 is the concentration needed to halve the response being measured. A higher IC50 goes with a need for much substance. Usually half-life stands for how long it takes for the measured level to halve. Low readings indicate rapid decline, high ones slow decline. As for `CC/C(=C(/c1ccc(OCCN(C)C)cc1)c1ccc(B(O)O)cc1)c1ccccc1`, the Drug uptake result in data set [1] was “Active”. Moreover, the inhibition of growth at 1 µM was 75% in [2] and 54% in [9]. Besides, the values for the Stability in data set [3] and in data set [10] were 30.4% and 20.9%, respectively. The figures for the IC50 in data set [4] and in data set [6] were 228 nM and 42 nM, respectively. The result in [5] was inactive. The inhibition of growth at 0.1 µM in [7] came out at 51%. The compound further showed a half-life at 1 µM in data set [8] of 96 h.
Regarding `CC/C(=C(/c1ccc(OCCN(C)C)cc1)c1ccc([B-](F)(F)F)cc1)c1ccccc1.[K+]`, in data set [1], the Drug uptake entry was “Active”. Also, the figures for the inhibition of growth at 1 µM in data set [2] and in data set [9] were 76% and 50%, respectively. The IC50 turned out to be 260 nM in data set [4] and 6.26 nM in [6]. In addition, in data set [5], the result was inactive. Also, the inhibition of growth at 0.1 µM in data set [7] was determined as 59%. This compound gave a half-life at 1 µM in data set [8] of 84 h.
On to `CCC(=C(c1ccc(O)cc1)c1ccc(OCCN(C)C)cc1)c1ccccc1`, for which the “Ratio IC50” value in data set [11] was 30. In data set [1], the Drug uptake entry is on record as “Active”. Besides, the inhibition of growth at 0.1 µM in [12] was found to be 51%; in [7], 56%. Also, the inhibition of growth at 1 µM in data set [2] was determined as 63%. For the same compound, the IC50 was found to be 210 nM in [4] and 29.1 nM in [6]. The viability at 0.1 µM in [5] is greater than 95%.
Regarding `CC/C(=C(\c1ccccc1)c1ccc(OCCN(C)C)cc1)c1ccccc1` [TAMOXIFEN], the inhibition of growth at 1 µM in [2] is 52%. Moreover, the viability at 0.1 µM in data set [5] was greater than 95%. Besides, the inhibition of growth at 0.1 µM in data set [7] was 18%.
Consider `CC/C(=C(/c1ccc(OCCN(C)C)cc1)c1ccc(B2OC(C)(C)C(C)(C)O2)cc1)c1ccccc1`, for which the Drug uptake result in data set [1] was “Active”. Also, the inhibition of growth at 1 µM in data set [2] was determined as 63%; in data set [9], 60%. Moreover, the Ratio IC50 in data set [13] worked out at 0.2. The IC50 in data set [4] is 144 nM; in [6], 148 nM. Moreover, in [5], the outcome was inactive. Further, the inhibition of growth at 0.1 µM in data set [7] was 52%. This compound also gave a half-life at 1 µM in data set [8] of 89 h.

For the origin of these results see ChEMBL document CHEMBL2062492 (ACS Med Chem Lett, 2012).
